# Experimental data gathered from unrelated publications.
# Protocols differ between the studies behind these lines.
# Matrix: Caco-2
Compound,conditions,endpoint,result
C[C@H]1O[C@@H](O[C@H]2[C@@H](O)C[C@H](O[C@H]3[C@@H](O)C[C@H](O[C@H]4CC[C@@]5(C)[C@H](CC[C@@H]6[C@@H]5C[C@@H](O)[C@]5(C)[C@@H](C7=CC(=O)OC7)CC[C@]65O)C4)O[C@@H]3C)O[C@@H]2C)C[C@H](O)[C@@H]1O,"10 µM, 2 h, pH 7.4",Papp B→A,9.63 ×10⁻⁶ cm/s
CCC(C)n1ncn(-c2ccc(N3CCN(c4ccc(OCC5COC(Cn6cncn6)(c6ccc(Cl)cc6Cl)O5)cc4)CC3)cc2)c1=O (centres unmarked),"1 µM, pH 7.4",Papp,1.5 to 2.5 ×10⁻⁶ cm/s
CNCc1cc(-c2ccccc2F)n(S(=O)(=O)c2cccnc2)c1,,Papp,17.8 ×10⁻⁶ cm/s
CC(C)NCC(O)COc1cccc2ccccc12 (centres unmarked),"10 µM, 2 h, pH 7.4",Papp B→A,9.99 ×10⁻⁶ cm/s
COCCc1ccc(OCC(O)CNC(C)C)cc1 (centres unmarked),,Papp,15 ×10⁻⁶ cm/s
CCCCN1C(=O)[C@@H]([C@@H](O)C2CCCCC2)NC(=O)C12CCN(Cc1ccc(Oc3ccc(C(=O)O)cc3)cc1)CC2.Cl,,Papp,1.6 ×10⁻⁶ cm/s
Cc1ncsc1-c1ccc(CNC(=O)[C@@H]2C[C@@H](O)CN2C(=O)[C@@H](NC(=O)C2(F)CC2)C(C)(C)C)c(OCCOc2ccc(CN3CCN(c4cc(-c5ccccc5O)nnc4N)CC3)cc2)c1,"2 h, pH 7.2",Papp B→A,3.8 ×10⁻⁶ cm/s
O=c1c(O)c(-c2ccc(O)c(O)c2)oc2cc(O)cc(O)c12,"1 mg/mL, pH 7.4",Papp,1.7 ×10⁻⁶ cm/s
CC(C)NCC(O)COc1cccc2ccccc12 (centres unmarked),,Papp B→A,59.3 ×10⁻⁶ cm/s
COc1cc(Cl)c(C(=O)N[C@@H](CN[C@H]2CC[C@@H](N)CC2)Cc2ccc(C#N)cc2)cc1-c1ccc(CN[C@H](C)c2ccc(C)cc2)o1,"2 µM, 2 h, pH 7.2",Papp B→A,1.1 ×10⁻⁶ cm/s
O=c1c(O[C@@H]2O[C@H](CO)[C@@H](O)[C@H](O)[C@H]2O)c(-c2ccc(O)c(O)c2)oc2cc(O)cc(O)c12,"1 mg/mL, pH 7.4",Papp,2.05 ×10⁻⁶ cm/s
C[C@H]1O[C@@H](O[C@H]2[C@@H](O)C[C@H](O[C@H]3[C@@H](O)C[C@H](O[C@H]4CC[C@@]5(C)[C@H](CC[C@@H]6[C@@H]5C[C@@H](O)[C@]5(C)[C@@H](C7=CC(=O)OC7)CC[C@]65O)C4)O[C@@H]3C)O[C@@H]2C)C[C@H](O)[C@@H]1O,,Papp B→A,14 ×10⁻⁶ cm/s
Cn1c(=O)c2c(nc(S)n2C)n(C)c1=O,"10 µM, 2 h",Papp B→A,3 ×10⁻⁶ cm/s
CCC(=O)N[C@H]1Cc2cccc(C(=O)O)c2OB1O,"5 µM, 2 h, pH 7.4",Papp B→A,0.15 ×10⁻⁶ cm/s
CC(C)c1cccc2c(-c3ccccc3)cc(-c3ccc(-c4ccc(C(=O)O)cc4)[nH]3)nc12,,Papp B→A,1.11 ×10⁻⁶ cm/s
O=C(c1cc(Cc2n[nH]c(=O)c3ccccc23)ccc1F)N1CCN(C(=O)C2CC2)CC1,,Papp,7.75 ×10⁻⁶ cm/s
CC[C@H](C)C(=O)N1CCC(NC(=O)Nc2ccc(OC(F)(F)F)c(F)c2)CC1,"10 µM, 1 h, pH 7.4",Papp B→A,16.4 ×10⁻⁶ cm/s
